In ChEMBL document CHEMBL3425447, “Discovery of Orally Available Runt-Related Transcription Factor 3 (RUNX3) Modulators for Anticancer Chemotherapy by Epigenetic Activation and Protein Stabilization” (J Med Chem, 2015):

How the values were obtained:
[1] = target: Histone deacetylase; experiment: Inhibition of HDAC in human HeLa cell nuclear extract using Fluor de Lys as substrate incubated with compound for 30 mins by microtiter-plate reading flourimeter analysis; assay type: protein assay
[2] = system: C2C12; experiment: Induction of RUNX transcriptional activation in mouse C2C12-6xOSE2 cells at 1 uM after 24 hrs by luciferase reporter assay relative to FGF-2; assay type: functional
Procedure, shortened: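 C2C12-6xOSE stable cells grown in DMEM with 10% FBS at 37°C, 5% CO2. Seeded at 1 × 10^4 cells/well; next day treated with compound or FGF-2 (1 µM each). After 24 h, luciferase measured with Bright-Glo. Activity expressed as percent of the FGF-2 positive-control response.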

[3] = Growth inhibition of human PC3 cells after 5 days by sulforhodamine B assay; assay type: functional; conditions: PC-3, 120 h
[4] = system: MDA-MB-231; experiment: Growth inhibition of human MDA-MB-231 cells after 5 days by sulforhodamine B assay; assay type: functional; conditions: MDA-MB-231, 120 h
[5] = system: ACHN; experiment: Growth inhibition of human ACHN cells after 5 days by sulforhodamine B assay; assay type: functional; conditions: 120 h
[6] = Growth inhibition of human HCT15 cells after 5 days by sulforhodamine B assay; assay type: functional; conditions: HCT-15, 120 h
[7] = system: NCI-H23; experiment: Growth inhibition of human NCI-H23 cells after 5 days by sulforhodamine B assay; assay type: functional; conditions: NCI-H23, 120 h
[8] = Growth inhibition of human NUGC3 cells after 5 days by sulforhodamine B assay; assay type: functional; conditions: NUGC-3, 120 h
[9] = system: HEK293; experiment: Induction of myc-tagged RUNX3 acetylation in human HEK293 cells assessed as acetylated RUNX3 level at 1 uM after 24 hrs by immunoprecipitation analysis relative to TSA; assay type: functional
Procedure, shortened: (§1)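 HEK293 cells (DMEM, 10% FBS) transfected with myc-RUNX3 vector using Lipofectamine 2000. Next day treated at 1 µM for 24 h. Lysates (HEPES pH 7.5, NP-40 buffer) immunoprecipitated with anti-myc antibody and protein G beads at 4°C. Immunoprecipitates western-blotted with anti-acetylated lysine antibody; relative acetylated RUNX3 quantified.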

[10] = system: HEK293; experiment: Induction of myc-tagged RUNX3 acetylation in human HEK293 cells assessed as RUNX3 level at 1 uM after 24 hrs by immunoprecipitation analysis relative to TSA; assay type: functional; procedure, shortened: as §1
[11] = Metabolic stability in mouse liver microsomes assessed as compound remaining at 1 uM after 30 mins by LC-ESI/MS/MS analysis in absence of NADPH; assay type: ADME; conditions: read-out: Stability
Procedure, shortened: (§2)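 Compound at 1 µM incubated in triplicate with pooled mouse liver microsomes (0.5 mg/ml final) in 0.1 M potassium phosphate, pH 7.4, at 37°C, with or without 1 mM NADPH. Reactions stopped at 0 and 30 min with ice-cold acetonitrile containing internal standard. After centrifugation, supernatant analyzed by LC-ESI/MS/MS; percent remaining from analyte/IS peak-area ratios. Buspirone served as positive control.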

[12] = Metabolic stability in mouse liver microsomes assessed as compound remaining at 1 uM after 30 mins byLC-ESI/MS/MS analysis in presence of NADPH; assay type: ADME; conditions: read-out: Stability; procedure, shortened: as §2
[13] = Retention time of the compound by HPLC analysis; assay type: physicochemical
[14] = Metabolic stability in rat liver microsomes assessed as compound remaining at 1 uM after 60 mins by LC-ESI/MS/MS analysis in absence of NADPH; assay type: ADME; conditions: read-out: Stability
Procedure, shortened: (§3)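 Rat or human liver microsomes (0.5 mg/ml) incubated with test compound (1 µM) at 37°C for 60 min, with or without NADPH or UDPGA cofactor, n = 2–3. Percent parent remaining quantified by LC-ESI/MS/MS.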

[15] = Metabolic stability in rat liver microsomes assessed as compound remaining at 1 uM after 60 mins byLC-ESI/MS/MS analysis in presence of NADPH; assay type: ADME; conditions: read-out: Stability; procedure, shortened: as §3
[16] = Metabolic stability in rat liver microsomes assessed as compound remaining at 1 uM after 60 mins by LC-ESI/MS/MS analysis in absence of UDPGA; assay type: ADME; conditions: read-out: Stability; procedure, shortened: as §3
[17] = Metabolic stability in rat liver microsomes assessed as compound remaining at 1 uM after 60 mins by LC-ESI/MS/MS analysis in presence of UDPGA; assay type: ADME; conditions: read-out: Stability; procedure, shortened: as §3
[18] = system: NCI-H460; experiment: Antitumor activity against human NCI-H460 cells xenografted in BALB/c nude mouse assessed as reduction in tumor weight at 20 mg/kg, po administered daily for 2 weeks measured every 2 or 3 days for 14 days; assay type: functional
Procedure, shortened: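 Female SPF BALB/c nude mice, 6 weeks old, injected subcutaneously in the flank with NCI-H460 cells (3 × 10^7/animal). At tumor volume 50–80 mm3, randomized four per group. Dosed orally at 20 mg/kg in 10% DMAC/10% Tween 80 in saline, daily for two weeks, versus vehicle control. Tumor length and width measured by caliper three times weekly; body weight monitored.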

Row | SMILES | IC50 [1] [nM] | Activity [2] [%] | GI50 [3] [nM] | GI50 [4] [nM] | GI50 [5] [nM] | GI50 [6] [nM] | GI50 [7] [nM] | GI50 [8] [nM] | fold change (FC) [9] | fold change (FC) [10] | remaining at 0.5 h, 1 µM [11] [%] | remaining at 0.5 h, 1 µM [12] [%] | Retention_time [13] [min] | remaining at 1 h, 1 µM [14] [%] | remaining at 1 h, 1 µM [15] [%] | remaining at 1 h, 1 µM [16] [%] | remaining at 1 h, 1 µM [17] [%] | inhibition in vivo at 20 mg/kg [18] [%]
1 | CC(C)(C)c1ccc(CCn2cccc(/C=C/C(=O)NO)c2=O)cc1 | 110 | 104.7 | 500 | 840 | 700 | 710 | 910 | 470 | 0.1 | 1.2 | 103 | 28.3 | – | – | – | – | – | –
2 | CCOc1ccc(CCn2cccc(/C=C/C(=O)NO)c2=O)cc1 | 70 | 119.5 | 140 | 2050 | 2340 | 1000 | 1050 | 1280 | 0.2 | 0.8 | 105 | 59.6 | – | – | – | – | – | –
3 | O=C(/C=C/c1cccn(CCCc2ccccc2Br)c1=O)NO | 480 | 162.8 | 1860 | 2890 | 1920 | 1580 | 1880 | 1500 | – | – | – | 24.2 | – | – | – | – | – | –
4 | CCc1ccc(CCn2cccc(/C=C/C(=O)NO)c2=O)cc1 | 70 | 106 | 530 | 720 | 700 | 690 | 690 | 740 | 0.2 | 0.4 | 96.5 | 11.1 | – | – | – | – | – | –
5 | CCOc1ccccc1CCCn1cccc(/C=C/C(=O)NO)c1=O | 50 | 105.5 | 180 | 560 | 320 | 660 | 460 | 470 | 37.2 | 13.7 | 104 | 31.5 | 12.367 | – | – | – | – | –
6 | COc1cccc(Cn2cccc(/C=C/C(=O)NO)c2=O)c1 | 150 | 200 | 1820 | 3180 | 1260 | 2600 | 2690 | 1690 | 17 | 2 | 98.6 | 61.5 | – | – | – | – | – | –
7 | O=C(/C=C/c1cccn(CCc2cccc(Br)c2)c1=O)NO | 160 | 74 | 3580 | 4900 | 2000 | 7290 | 3300 | 1990 | – | – | – | – | – | – | – | – | – | –
8 | CCc1ccc(CCCn2cccc(/C=C/C(=O)NO)c2=O)cc1 | 310 | 14.3 | 1850 | 2880 | 1710 | 1060 | 2150 | 1740 | – | – | – | – | – | – | – | – | – | –
9 | O=C(/C=C/c1cccn(CCCc2cccc(Br)c2)c1=O)NO | 100 | 100.8 | 1260 | 1850 | 740 | 1160 | 1220 | 1200 | 0.4 | 0.7 | 96.7 | 20.7 | – | – | – | – | – | –
10 | COc1cccc(CCCn2cccc(/C=C/C(=O)NO)c2=O)c1 | 30 | 142.1 | 700 | 720 | 760 | 1590 | 870 | 1050 | 0.8 | 1.1 | 110 | 88.4 | 11.335 | 116 | 72.7 | 81.3 | 45.7 | –
11 | COc1ccc(Cn2cccc(/C=C/C(=O)NO)c2=O)cc1 | 380 | 84.6 | 4700 | 6260 | 4730 | 4520 | 5300 | 3880 | – | – | – | – | – | – | – | – | – | –
12 | COc1ccc(CCCn2cccc(/C=C/C(=O)NO)c2=O)cc1 | 140 | 97.6 | 1780 | 1360 | 980 | 900 | 1310 | 970 | – | – | – | – | – | – | – | – | – | –
13 | O=C(/C=C/c1cccn(CCc2ccncc2)c1=O)NO | > 10000 | 19.6 | > 10000 | > 10000 | > 10000 | > 10000 | > 10000 | > 10000 | – | – | – | – | – | – | – | – | – | –
14 | O=C1CC2(CCCC2)CC(=O)N1CCCCN1CCN(c2ncccn2)CC1 [BUSPIRONE] | – | – | – | – | – | – | – | – | – | – | 101 | 0.4 | – | – | – | – | – | –
15 | O=C(/C=C/c1cccn(CCc2ccc(Br)cc2)c1=O)NO | 360 | 53.5 | 4840 | 6390 | 2140 | 8600 | 3040 | 2830 | – | – | – | – | – | – | – | – | – | –
16 | O=C(CCC1=CCN(Cc2ccc(Br)cc2)C1=O)NO | – | – | – | – | – | – | – | – | – | – | – | – | – | – | – | – | – | 37.9
17 | O=C(/C=C/c1cccn(CCc2ccccn2)c1=O)NO | 3940 | 26.7 | > 10000 | > 10000 | > 10000 | > 10000 | > 10000 | > 10000 | – | – | – | – | – | – | – | – | – | –
